Experimental data as given in ChEMBL document CHEMBL5584302, “Exploration of Hydrazide-Based HDAC8 PROTACs for the Treatment of Hematological Malignancies and Solid Tumors” (J Med Chem, 2024).
Calls of active or inactive are those of the source.

Assays:
Jurkat [1] = assay: Effect on IKZF1 level in human Jurkat cells at upto 10 uM by Western blot analysis; type: functional, cell-based
Procedure, shortened: (§1)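 Jurkat cells were treated with graded concentrations for 6 h, alongside 10 μM pomalidomide. IKZF1, IKZF3 and GSPT1 were detected by Western blot, with GAPDH as the loading control.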

Jurkat [2] = assay: Effect on IKZF3 level in human Jurkat cells at upto 10 uM by Western blot analysis; type: functional, cell-based; procedure, shortened: as §1
Jurkat [3] = assay: Effect on GSPT1 level in human Jurkat cells at upto 10 uM by Western blot analysis; type: functional, cell-based; procedure, shortened: as §1
Jurkat [4] = assay: Upregulation of Ac-SMC3 level in human Jurkat cells measured after 6 hrs by Western blot analysis; type: functional, cell-based; settings: dose 0.0001-1 µM
Procedure, shortened: (§2)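 Jurkat cells exposed to the indicated compound concentrations for 6 h. Ac-SMC3 and Ac-HH3 were detected by Western blot with GAPDH as loading control. Bands were quantified by densitometry and normalized to the DMSO-treated group. Data are mean ± SEM of two independent experiments, compared with DMSO by one-way ANOVA.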

Jurkat [5] = assay: Upregulation of Ac-SMC3 level in human Jurkat cells at 1 uM measured after 6 hrs by Western blot analysis; type: functional, cell-based; procedure, shortened: as §2
Jurkat [6] = assay: Upregulation of Ac-tubulin level in human Jurkat cells at upto 1 uM measured after 6 hrs by Western blot analysis; type: functional, cell-based
Procedure, shortened: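 Jurkat cells were treated for 6 h at the indicated concentrations. Acetylated tubulin was probed by Western blot, with GAPDH as loading control.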

Jurkat [7] = assay: Upregulation of Ac-HH3 level in human Jurkat cells at 1 uM measured after 6 hrs by Western blot analysis; type: functional, cell-based; procedure, shortened: as §2
Jurkat [8] = assay: Upregulation of Ac-SMC3 level in human Jurkat cells incubated for 6 hrs by Western blot analysis; type: functional, cell-based; settings: dose <= 1.0 µM; procedure, shortened: as §2
Jurkat [9] = assay: Upregulation of Ac-HH3 level in human Jurkat cells incubated for 6 hrs by Western blot analysis; type: functional, cell-based; procedure, shortened: as §2
HCT-116 [10] = assay: Upregulation of Ac-SMC3 level in human HCT-116 cells incubated for 6 hrs by Western blot analysis; type: functional, cell-based; settings: dose 0.004-3.3 µM
Procedure, shortened: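 HCT116 cells were treated 6 h with the indicated concentrations. Ac-SMC3 was measured by Western blot with GAPDH as loading control, quantified by densitometry and normalized to the DMSO group. Data are mean ± SEM from two independent experiments; one-way ANOVA vs DMSO.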

HCT-116 [11] = assay: Upregulation of Ac-HH3 level in human HCT-116 cells incubated for 6 hrs by Western blot analysis; type: functional, cell-based; settings: dose 0.004-3.3 µM
Procedure, shortened: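 HCT116 cells were incubated with graded concentrations for 6 h. Ac-HH3 was detected by Western blot with GAPDH as the loading control, then quantified by densitometry and normalized to DMSO-treated cells. Data are mean ± SEM of two independent experiments, compared against DMSO by one-way ANOVA.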

Jurkat [12] = assay: Upregulation of Ac-HH3 level in human Jurkat cells measured after 24 hrs by Western blot analysis; type: functional, cell-based; settings: dose <= 10000.0 nM
Procedure, shortened: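 Jurkat cells were incubated 24 h with the indicated concentrations. Ac-HH3 was detected by Western blot against a GAPDH loading control, quantified by densitometry and normalized to DMSO-treated cells. Data are mean ± SEM of two independent experiments; one-way ANOVA vs DMSO.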

HCT-116 [13] = assay: Upregulation of Ac-HH3 level in human HCT-116 cells at 0.04 to 3.3 uM measured after 24 hrs by Western blot analysis; type: functional, cell-based; settings: dose 0.04-3.3 µM
THP-1 [14] = assay: Upregulation of Ac-HH3 level in human THP-1 cells at 0.04 to 3.3 uM measured after 24 hrs by Western blot analysis; type: functional, cell-based; settings: dose 0.04-3.3 µM
Procedure, shortened: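 THP-1 cells were exposed to the compound at the indicated concentrations for 24 h, then immunoblotted for Ac-HH3, Ac-SMC3, Ac-tubulin and HDAC8 with GAPDH as loading control. Band intensities were quantified and normalized to the DMSO-treated group. Data are mean ± SEM of two independent experiments, analysed by one-way ANOVA against DMSO.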

Jurkat [15] = assay: Upregulation of AcHH3 level on human Jurkat cells at 0.04 to 10 uM measured after 48 hrs by Western blot analysis; type: functional, cell-based; settings: dose 0.04-10 µM
Jurkat [16] = assay: Upregulation of AcHH4 level on human Jurkat cells at 0.04 to 10 uM measured after 48 hrs by Western blot analysis; type: functional, cell-based; settings: dose 0.04-10 µM
Jurkat [17] = assay: Induction of apoptosis in human Jurkat cells assessed as increase in caspase 3/7 activity incubated for 48 hrs; type: functional, cell-based; settings: dose upper 5.0 µM
HCT-116 [18] = assay: Induction of apoptosis in human HCT-116 cells assessed as increase in caspase 3/7 activity incubated for 48 hrs; type: functional, cell-based; settings: dose 12.5-5 µM
Jurkat [19] = assay: Induction of apoptosis in human Jurkat cells assessed as increase in caspase 3/7 activity at 5 uM incubated for 48 hrs; type: functional, cell-based
HCT-116 [20] = assay: Induction of apoptosis in human HCT-116 cells assessed as increase in caspase 3/7 activity at 5 uM incubated for 48 hrs; type: functional, cell-based
Jurkat [21] = assay: Induction of apoptosis in human Jurkat cells at 1.1 to 10 uM measured after 24 to 48 hrs by AnnexinV/FITC and PI staining based flow cytometry analysis; type: functional, cell-based; settings: dose 1.1-10 µM, time 24-48 hrs
HCT-116 [22] = assay: Induction of apoptosis in human HCT-116 cells measured after 48 hrs by AnnexinV/FITC and PI staining based flow cytometry analysis; type: functional, cell-based; settings: dose 1.1-10 µM
HCT-116 [23] = assay: Induction of apoptosis in human HCT-116 cells assessed as necrotic cells at 1.1 uM measured after 48 hrs by AnnexinV/FITC and PI staining based flow cytometry analysis (reference value: […]); type: functional
Jurkat [24] = assay: Induction of ferroptosis in human Jurkat cells assessed as increase in lipid peroxidation incubated for 24 hrs by BODIPY 581/591 C11 staining based flow cytometry analysis; type: functional, cell-based; settings: dose 0.37-10 µM
HCT-116 [25] = assay: Induction of ferroptosis in human HCT-116 cells assessed as increase in lipid peroxidation at low concentration incubated for 24 hrs by BODIPY 581/591 C11 staining based flow cytometry analysis; type: functional, cell-based; settings: dose 0.37-10 µM
THP-1 [26] = assay: Induction of ferroptosis in human THP-1 cells assessed as increase in lipid peroxidation at 0.37 to 10 uM incubated for 24 hrs by BODIPY 581/591 C11 staining based flow cytometry analysis; type: functional, cell-based; settings: dose 0.37-10 µM
Jurkat [27] = assay: Induction of ferroptosis in human Jurkat cells assessed as increase in lipid peroxidation incubated for 48 hrs by BODIPY 581/591 C11 staining based flow cytometry analysis; type: functional, cell-based
Jurkat [28] = assay: Induction of cell death in human Jurkat cells at 5 uM measured after 48 hrs in presence of Z-VAD-FMK by flow cytometry analysis; type: functional, cell-based
Jurkat [29] = assay: Induction of cell death in human Jurkat cells at 5 uM measured after 48 hrs in presence of necrostatin-1 by flow cytometry analysis; type: functional, cell-based
Jurkat [30] = assay: Induction of cell death in human Jurkat cells at 5 uM measured after 48 hrs in presence of ferrostatin-1 by flow cytometry analysis; type: functional, cell-based
Jurkat [31] = assay: Induction of cell death in human Jurkat cells at 5 uM measured after 48 hrs in presence of chloroquine by flow cytometry analysis; type: functional, cell-based
Jurkat [32] = assay: Induction of cell cycle arrest in human Jurkat cells assessed as accumulation of cells at G0/G1 phase measured after 48 hrs by PI staining based flow cytometry analysis; type: functional; settings: dose 0.13-3.3 µM
HCT-116 [33] = assay: Induction of cell cycle arrest in human HCT-116 cells assessed as accumulation of cells at G2/M phase measured after 48 hrs by PI staining based flow cytometry analysis; type: functional; settings: dose 0.13-3.3 µM
Jurkat [34] = assay: cells; settings: Homo sapiens
Jurkat [35] = assay: cells; settings: Homo sapiens; remark: listed apart in the source
Jurkat [36] = assay: cells; settings: Homo sapiens; remark: listed apart in the source
Jurkat [37] = assay: cells; settings: Homo sapiens; remark: listed apart in the source
THP-1 [38] = assay: cells; settings: Homo sapiens
HCT-116 [39] = assay: cells; settings: Homo sapiens
A549 = assay: cells; settings: Homo sapiens

CCCCCCNNC(=O)c1ccc(CNC(=O)CN2CCC(c3ccc(NC4CCC(=O)NC4=O)cc3)CC2)cc1 (stereo not given)
2.5 µM: IC50 (Jurkat [37])
active: Activity (Jurkat [4]) Dose-Dependent Effect | Activity (Jurkat [5]) | Activity (Jurkat [7]) | Activity (Jurkat [8]) Dose-Dependent Effect | Activity (Jurkat [9]) Dose-Dependent Effect | Activity (HCT-116 [10]) Dose-Dependent Effect | Activity (HCT-116 [11]) Dose-Dependent Effect | Activity (Jurkat [12]) Dose-Dependent Effect | Activity (HCT-116 [13]) | Activity (THP-1 [14]) | Activity (Jurkat [15]) | Activity (Jurkat [16]) | Activity (Jurkat [17]) Dose-Dependent Effect | Activity (HCT-116 [18]) Dose-Dependent Effect | Activity (Jurkat [19]) | Activity (HCT-116 [20]) | Activity (HCT-116 [22]) Dose-Dependent Effect | Activity (Jurkat [24]) Dose-Dependent Effect | Activity (HCT-116 [25]) | Activity (Jurkat [28]) | Activity (Jurkat [29]) | Activity (Jurkat [30]) | Activity (Jurkat [31]) | Activity (Jurkat [32]) Dose-Dependent Effect | Activity (HCT-116 [33]) Dose-Dependent Effect
4.28%: Activity (HCT-116 [23])
17.5 µM: IC50 (A549)
1.5 µM: IC50 (Jurkat [34])
> 33.3 µM: IC50 (THP-1 [38])
inactive: Activity (Jurkat [1]) | Activity (Jurkat [2]) | Activity (Jurkat [3]) | Activity (Jurkat [6]) | Activity (Jurkat [21]) | Activity (THP-1 [26]) | Activity (Jurkat [27])
2.8 µM: IC50 (Jurkat [36])
3.8 µM: IC50 (HCT-116 [39])
2 µM: IC50 (Jurkat [35])
